Measurements reported in ChEMBL document CHEMBL1139802, “Pyrazole inhibitors of HMG-CoA reductase: an attempt to dramatically reduce synthetic complexity through minimal analog re-design” (Bioorg Med Chem Lett, 2007).

What was measured:
[1] = molecular target: T1, 3-hydroxy-3-methylglutaryl-coenzyme A reductase (Rattus norvegicus, UniProt P51639); experiment: Inhibition of HMG-CoA reductase in rat liver microsomes; set-up: species or system Microsome
T1 sequence (P51639 whole entry): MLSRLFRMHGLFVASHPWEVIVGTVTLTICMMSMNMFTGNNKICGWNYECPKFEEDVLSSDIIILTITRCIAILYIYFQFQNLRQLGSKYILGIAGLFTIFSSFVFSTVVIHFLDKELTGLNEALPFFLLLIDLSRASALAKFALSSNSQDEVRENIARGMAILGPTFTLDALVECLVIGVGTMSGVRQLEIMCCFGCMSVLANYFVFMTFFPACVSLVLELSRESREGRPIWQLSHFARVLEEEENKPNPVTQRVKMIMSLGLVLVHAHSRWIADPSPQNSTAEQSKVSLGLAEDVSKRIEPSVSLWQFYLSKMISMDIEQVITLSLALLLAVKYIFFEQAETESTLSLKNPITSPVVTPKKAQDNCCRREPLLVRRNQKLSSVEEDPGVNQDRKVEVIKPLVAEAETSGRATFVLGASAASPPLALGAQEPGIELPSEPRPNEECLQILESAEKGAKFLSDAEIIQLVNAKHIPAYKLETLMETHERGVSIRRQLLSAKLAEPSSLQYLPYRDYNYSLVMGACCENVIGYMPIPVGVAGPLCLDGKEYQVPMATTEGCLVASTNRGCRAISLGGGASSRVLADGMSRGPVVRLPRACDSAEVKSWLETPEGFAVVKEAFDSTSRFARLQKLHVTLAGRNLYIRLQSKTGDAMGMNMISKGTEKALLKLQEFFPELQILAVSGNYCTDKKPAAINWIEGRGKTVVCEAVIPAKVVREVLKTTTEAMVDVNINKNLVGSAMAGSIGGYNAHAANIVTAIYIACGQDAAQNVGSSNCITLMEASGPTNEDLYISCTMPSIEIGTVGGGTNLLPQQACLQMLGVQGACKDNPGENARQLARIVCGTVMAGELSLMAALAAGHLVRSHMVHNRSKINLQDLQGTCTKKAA

[2] = Inhibition of cholesterol synthesis in rat hepatocytes; assay type: functional, cell-based; conditions: Hepatocyte
L6 = experiment: Inhibition of cholesterol synthesis in L6 myocytes; assay type: functional, cell-based; conditions: Rattus norvegicus
Hamster [3] = experiment: Inhibition of cholesterol synthesis in hamster at 10 mg/kg, po after 4 to 6 hrs relative to control; assay type: functional, Cricetinae; set-up: scale not given: the % may be the effect or the level left
Summary of the method: (§1)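 Male Syrian Golden hamsters received a single oral 10 mg/kg dose. A bolus of sodium 14C-acetate was given at 2, 3 or 4 h post-dose, giving 2–4, 3–5 and 4–6 h windows. Label incorporated into plasma cholesterol was measured over the following 2 h. Results are reported as percent change in incorporation relative to vehicle-dosed animals.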

Hamster [4] = experiment: Inhibition of cholesterol synthesis in hamster at 10 mg/kg, po after 2 to 4 hrs relative to control; assay type: functional, Cricetinae; set-up: scale not given: the % may be the effect or the level left; summary of the method: as §1
Hamster [5] = experiment: Inhibition of cholesterol synthesis in hamster at 10 mg/kg, po after 3 to 5 hrs relative to control; assay type: functional, Cricetinae; set-up: scale not given: the % may be the effect or the level left; summary of the method: as §1

SMILES | IC50 [1] [nM] | IC50 [2] [nM] | IC50 (L6) [nM] | Activity (Hamster [3]) [%] | Activity (Hamster [4]) [%] | Activity (Hamster [5]) [%]
Cc1ccc(CN(C)C(=O)c2nn(-c3ccc(F)cc3)c(OC[C@@H](O)C[C@@H](O)CC(=O)O)c2C(C)C)cc1 | 37 | 1.2 | 1250 |  |  | 
Cc1ccc(CNC(=O)c2nn(-c3ccc(F)cc3)c(OC[C@@H](O)C[C@@H](O)CC(=O)O)c2C(C)C)cc1 | 15 | 1.8 | 2110 | 9 | -30 | 
Cc1ccccc1CNC(=O)c1nn(-c2ccc(F)cc2)c(OC[C@@H](O)C[C@@H](O)CC(=O)O)c1C(C)C | 17 | 0.88 | 2850 | 39 |  | 
COc1cc(CN(C)C(=O)c2nn(-c3ccc(F)cc3)c(OC[C@@H](O)C[C@@H](O)CC(=O)O)c2C(C)C)cc(OC)c1 | 43 | 7.1 |  |  |  | 
CC(C)c1c(C(=O)N(C)Cc2cccc(F)c2)nn(-c2ccc(F)cc2)c1OC[C@@H](O)C[C@@H](O)CC(=O)O | 14 | 1.9 | 2470 | -1 | -41 | 
Cc1cccc(CN(C)C(=O)c2nn(-c3ccc(F)cc3)c(OC[C@@H](O)C[C@@H](O)CC(=O)O)c2C(C)C)c1 | 37 | 2.5 | 18500 |  |  | 
CC(C)c1c(C(=O)N(C)Cc2cccc(C(F)(F)F)c2)nn(-c2ccc(F)cc2)c1OC[C@@H](O)C[C@@H](O)CC(=O)O | 31 | 12 |  |  |  | 
COc1cccc(CN(C)C(=O)c2nn(-c3ccc(F)cc3)c(OC[C@@H](O)C[C@@H](O)CC(=O)O)c2C(C)C)c1 | 21 | 1.6 | 9460 | 53 |  | 
CC(C)c1c(C(=O)N(C)Cc2ccc(F)c(F)c2)nn(-c2ccc(F)cc2)c1OC[C@@H](O)C[C@@H](O)CC(=O)O | 5.7 | 8 | 4570 |  |  | -5
CC(C)c1c(C(=O)N(C)Cc2ccccc2F)nn(-c2ccc(F)cc2)c1OC[C@@H](O)C[C@@H](O)CC(=O)O | 8.7 | 3.2 | 11600 |  |  | -4
CC(C)c1c(C(=O)N(C)Cc2ccc(F)cc2)nn(-c2ccc(F)cc2)c1OC[C@@H](O)C[C@@H](O)CC(=O)O | 18 | 3.8 | 2800 | 91 |  | 
CC(C)c1c(C(=O)NCCc2ccccc2)nn(-c2ccc(F)cc2)c1OC[C@@H](O)C[C@@H](O)CC(=O)O | 15 | 14 | 760 |  |  | 
CC(C)c1c(C(=O)NCC2CCCCC2)nn(-c2ccc(F)cc2)c1OC[C@@H](O)C[C@@H](O)CC(=O)O | 17 | 56 |  |  |  | 
CCCCNC(=O)c1nn(-c2ccc(F)cc2)c(OC[C@@H](O)C[C@@H](O)CC(=O)O)c1C(C)C | 76 | 39 |  |  |  | 
CC(C)c1c(C(=O)N(C)CC2CCCCC2)nn(-c2ccc(F)cc2)c1OC[C@@H](O)C[C@@H](O)CC(=O)O | 6.2 | 1.3 | 2510 |  |  | 23
COc1ccc(CNC(=O)c2nn(-c3ccc(F)cc3)c(OC[C@@H](O)C[C@@H](O)CC(=O)O)c2C(C)C)cc1 | 12 | 37 |  |  |  | 
COc1cccc(CNC(=O)c2nn(-c3ccc(F)cc3)c(OC[C@@H](O)C[C@@H](O)CC(=O)O)c2C(C)C)c1 | 16 | 8.4 | 8750 | 37 |  | 
CC(C)c1c(C(=O)N2CCC[C@H](c3ccccc3)C2)nn(-c2ccc(F)cc2)c1OC[C@@H](O)C[C@@H](O)CC(=O)O | 4.8 | 1.5 | 1110 |  | -15 | 
CC(C)c1c(C(=O)NCc2ccccn2)nn(-c2ccc(F)cc2)c1OC[C@@H](O)C[C@@H](O)CC(=O)O | 25 | 7.5 |  |  |  | 
CC(C)c1c(C(=O)NCc2ccccc2)nn(-c2ccc(F)cc2)c1OC[C@@H](O)C[C@@H](O)CC(=O)O | 3.8 | 14 | 880 | 41 |  | 

SMILES | IC50 [1] [nM] | IC50 [2] [nM] | IC50 (L6) [nM] | Activity (Hamster [3]) [%] | Activity (Hamster [4]) [%] | Activity (Hamster [5]) [%]
CC(C)c1c(C(=O)N(C)Cc2ccccc2)nn(-c2ccc(F)cc2)c1OC[C@@H](O)C[C@@H](O)CC(=O)O | 5.2 | 1.1 | 6720 | 26 | -49 | 
CC(C)c1c(C(=O)NCc2cccc(F)c2F)nn(-c2ccc(F)cc2)c1OC[C@@H](O)C[C@@H](O)CC(=O)O | 2 | 19 | 120 |  |  | 
CC(C)c1c(C(=O)N(C)Cc2cccc(F)c2F)nn(-c2ccc(F)cc2)c1OC[C@@H](O)C[C@@H](O)CC(=O)O | 14 | 2.8 | 860 |  |  | 
Cc1ccc(CNC(=O)c2nn(-c3ccc(F)cc3)c(CC[C@@H](O)C[C@@H](O)CC(=O)O)c2C(C)C)cc1 | 2.5 | 1.1 | 800 | -15 | -74 | 
CC(C)c1c(C(=O)NCc2ccccc2Cl)nn(-c2ccc(F)cc2)c1OC[C@@H](O)C[C@@H](O)CC(=O)O | 9.5 | 76 | 8450 |  |  | 
COc1ccccc1CNC(=O)c1nn(-c2ccc(F)cc2)c(OC[C@@H](O)C[C@@H](O)CC(=O)O)c1C(C)C | 22 | 83 |  |  |  | 
CCOc1cccc(CN(C)C(=O)c2nn(-c3ccc(F)cc3)c(OC[C@@H](O)C[C@@H](O)CC(=O)O)c2C(C)C)c1 | 16 | 2.8 | 3550 |  |  | 
CC(C)c1c(C(=O)N(C)[C@H](C)c2ccccc2)nn(-c2ccc(F)cc2)c1OC[C@@H](O)C[C@@H](O)CC(=O)O | 21 | 11 |  |  |  | 
Cc1cccc(CNC(=O)c2nn(-c3ccc(F)cc3)c(OC[C@@H](O)C[C@@H](O)CC(=O)O)c2C(C)C)c1 | 4.9 | 0.99 | 280 |  |  | 
CC(C)c1c(C(=O)NCc2cccc(Cl)c2)nn(-c2ccc(F)cc2)c1OC[C@@H](O)C[C@@H](O)CC(=O)O | 5.4 | 9.9 |  |  |  | 
CC(C)c1c(C(=O)N2CCCCC2)nn(-c2ccc(F)cc2)c1OC[C@@H](O)C[C@@H](O)CC(=O)O | 47 | 3.8 | 32200 |  |  | 
CC(C)c1c(C(=O)N2CCC[C@H](c3ccccc3)C2)nn(-c2ccc(F)cc2)c1CC[C@@H](O)C[C@@H](O)CC(=O)O | 2.1 | 0.28 | 310 |  | -78 | -57
COCc1cccc(CNC(=O)c2nn(-c3ccc(F)cc3)c(OC[C@@H](O)C[C@@H](O)CC(=O)O)c2C(C)C)c1 | 31 | 1.1 | 3600 |  |  | -6
CC(C)c1c(C(=O)N(C)Cc2ccccc2)nn(-c2ccc(F)cc2)c1CC[C@@H](O)C[C@@H](O)CC(=O)O | 6.2 | 0.31 | 2870 | -16 | -61 | 
CC(C)c1c(C(=O)N(C)Cc2cccc(F)c2)nn(-c2ccc(F)cc2)c1CC[C@@H](O)C[C@@H](O)CC(=O)O | 4.1 | 0.16 | 1900 | -12 | -66 | 
CC(C)c1c(C(=O)NCc2ccc(Cl)cc2)nn(-c2ccc(F)cc2)c1OC[C@@H](O)C[C@@H](O)CC(=O)O | 6.7 | 44 |  |  |  | 
CCN(Cc1ccccc1)C(=O)c1nn(-c2ccc(F)cc2)c(OC[C@@H](O)C[C@@H](O)CC(=O)O)c1C(C)C | 14 | 4.7 | 2660 |  |  | 
CC(C)c1c(C(=O)N2CCCC2c2ccccc2)nn(-c2ccc(F)cc2)c1OC[C@@H](O)C[C@@H](O)CC(=O)O (some centres not stated) | 14 | 8 | 4340 |  |  | 
CC(C)c1c(C(=O)N(C)Cc2cccc(Cl)c2)nn(-c2ccc(F)cc2)c1OC[C@@H](O)C[C@@H](O)CC(=O)O | 8.3 | 1.8 | 2120 |  |  | 0
CC(C)c1nc(N(C)S(C)(=O)=O)nc(-c2ccc(F)cc2)c1/C=C/[C@@H](O)C[C@@H](O)CC(=O)O [ROSUVASTATIN] | 2.1 | 0.23 | 210 | -46 | -76 | 
